Assay results as given in ChEMBL document CHEMBL4385644, “Phenylhydrazides as inhibitors of Leishmania amazonensis arginase and antileishmanial activity” (Bioorg Med Chem, 2019).
The source made the active and inactive calls. No cut-off for these calls is given here.

Legend:
[1] = target: Arginase (Leishmania amazonensis) (UniProt O96394); assay: (§1) Mixed type inhibition of recombinant Leishmania amazonensis arginase expressed in Escherichia coli assessed as reduction in urea production by measuring dissociation constant for enzyme-substrate-inhibitor complex using L-arginine as substrate by Berthelot colorimetric method based Dixon/Cornish-Bowden plot analysis relative to control
Outline: (§2)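 Urea read by the Berthelot method. Ki and Kis taken from Dixon and Cornish-Bowden plots; Cornish-Bowden slopes compared statistically. Points are means of three independent experiments run in duplicate; constants given as mean ± SEM.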

Arginase [2] = target: T1, Arginase (Leishmania amazonensis, UniProt O96394); assay: as §1, with “Competitive” for “Mixed type”, “enzyme-inhibitor” for “enzyme-substrate-inhibitor”; outline: as §2
[3] = target: Arginase (Leishmania amazonensis) (UniProt O96394); assay: Inhibition of recombinant Leishmania amazonensis arginase expressed in Escherichia coli assessed as reduction in urea production at 100 uM using L-arginine as substrate by Berthelot colorimetric method relative to control
Arginase [4] = target: T1, Arginase; assay: Inhibition of recombinant Leishmania amazonensis arginase expressed in Escherichia coli assessed as reduction in urea production using L-arginine as substrate by Berthelot colorimetric method relative to control
Outline: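 Arginase overexpressed in E. coli and purified. Urea formed was measured colorimetrically by the Berthelot method. IC50 given as mean ± SEM.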

Leishmania amazonensis [5] = assay: Antileishmanial activity against Leishmania amazonensis MHOM/BR/1973/M2269 promastigotes assessed as inhibition of parasite growth incubated for 72 hrs by MTT assay; type: functional, organism-based; details: MHOM/BR/1973/M2269, 72 h
Outline: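 MHOM/BR/1973/M2269 promastigotes grown to stationary phase in M199 with 10% FBS, 5 ppm hemin, streptomycin and penicillin; 5.0 × 10^5 cells exposed 72 h to compounds at 100 µM to 0.78 µM (amphotericin B control, 10 µM downward). Formazan dissolved in DMSO and read at 570 nm. EC50 from a normalized variable-slope sigmoidal fit; mean ± SEM.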

Leishmania amazonensis [6] = assay: Antileishmanial activity against Leishmania amazonensis MHOM/BR/1973/M2269 promastigotes assessed as inhibition of parasite growth at 100 uM incubated for 72 hrs by MTT assay; type: functional, organism-based
Outline: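 Single-concentration screen at 100 µM. Stationary-phase MHOM/BR/1973/M2269 promastigotes in supplemented M199, 5.0 × 10^5 cells, exposed 72 h. Formazan dissolved in DMSO and read at 570 nm.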

[7] = target: Arginase (Leishmania amazonensis) (UniProt O96394); assay: Ratio of Ki to Kis for inhibition of recombinant Leishmania amazonensis arginase expressed in Escherichia coli assessed as reduction in urea production using L-arginine as substrate by Berthelot colorimetric method based Dixon/Cornish-Bowden plot analysis relative to control

Kis [1] [µM]	Ki (Arginase [2]) [µM]	inhibition [3]	IC50 (Arginase [4]; read-out: IC50) [µM]	IC50 (Arginase [4])	Ratio [7]	Compound	EC50 (Leishmania amazonensis [5]) [µM]	growth inhibition (GI) (Leishmania amazonensis [6])
26	1.3	> 70%	12	–	–	CC(=O)Nc1ccc(C)cc1C(F)(F)C(=O)NNc1ccccc1	> 100	–
–	–	inactive	–	Not Active	–	CC(=O)Nc1ccccc1C(F)(F)C(=O)Nc1ccccc1	–	–
–	–	8%	> 100	–	–	CC(=O)Nc1ccccc1C(F)(F)C(=O)NNc1ccccn1	> 100	–
–	5.1	> 70%	12	–	–	CC(=O)Nc1ccccc1C(F)(F)C(=O)NNc1ccccc1	12.7	Active
–	–	–	–	Not Active	–	C[C@@H]1[C@H](O)[C@@H](C)/C=C/C=C/C=C/C=C/C=C/C=C/C=C/[C@H](O[C@@H]2O[C@H](C)[C@@H](O)[C@H](N)[C@@H]2O)C[C@@H]2O[C@](O)(C[C@@H](O)C[C@@H](O)[C@H](O)CC[C@@H](O)C[C@@H](O)CC(=O)O[C@H]1C)C[C@H](O)[C@H]2C(=O)O [AMPHOTERICIN B]	0.33	–
–	–	inactive	–	Not Active	–	CC(=O)Nc1ccccc1C(F)(F)C(=O)Nc1ccc(Cl)cc1	–	–
–	–	inactive	–	Not Active	–	CC(=O)Nc1ccc(C)cc1C(F)(F)C(=O)NC(C)C	–	–
11	26	> 70%	38	–	–	CC(=O)Nc1ccccc1C(F)(F)C(=O)NNc1ccc(C(F)(F)F)cc1	> 100	–
–	–	–	> 100	–	–	CC(=O)Nc1ccc(C)cc1C(F)(F)C(=O)NNc1ccccn1	> 100	–
6.5	32	> 70%	37	–	5	CC(=O)Nc1ccccc1C(F)(F)C(=O)NCc1ccccc1	> 100	–
